What is called IC50 is the point on the concentration scale where inhibition reaches its midpoint.

Our source for the IC50 values is ChEMBL document CHEMBL1144024, “Low molecular weight lignin suppresses activation of NF-kappaB and HIV-1 promoter” (Bioorg Med Chem, 2008).

Molecules are shown by their SMILES. ≈ marks a conversion by molar mass, not a printed value.

Assay [1] can be described thus: Inhibition of TNF-induced NF-kappaB activation in human […] cells by luciferase assay. It is filed as cell-based. Summed up:
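293-T cells co-transfected with 5 lg NF-κB luciferase reporter plus 0.008 lg pCMV-β-galactosidase, then replated after 2 h. Cultured 19 h (lignins) or 20 h (model compounds) before 1 h pretreatment with test agent. Stimulated with 3 ng/ml TNFα for 5 h. Luciferase chemiluminescence normalized to β-galactosidase activity; IC50 reported.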

Assay [2] has as its system Human immunodeficiency virus 1. Description: Inhibition of HIV1 5'-long terminal repeat promoter expression in human 293T cells by luciferase assay. It is filed as functional. The following applies: Human immunodeficiency virus 1, HEK-293T. Summed up:
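293-T cells co-transfected in 10-cm dishes with 5 lg CD-12-luc LTR reporter plus 0.008 lg pCMV-β-galactosidase. Replated after 2 h and cultured 4 h, then exposed to test agent or vehicle for 20 h (lignins) or 21 h (model compounds). Luciferase chemiluminescence normalized to β-galactosidase. IC50 reported; lignin data are means of three independent experiments.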

Consider `COc1cc([C@@H](O)[C@@H](CO)Oc2ccccc2OC)ccc1O`, for which the IC50 in assay [1] was 126 µg/mL (≈ 393 µM); in assay [2], more than 150 µg/mL.
On to `COc1cc([C@H]2Oc3c(OC)cc(/C=C/CO)cc3[C@@H]2CO)ccc1O`, for which the IC50 was found to be 19 µg/mL (≈ 53 µM) in assay [1] and 34 µg/mL (≈ 94.9 µM) in assay [2].
Turning to `CCCc1cc(OC)c(O)c(-c2cc(CCC)cc(OC)c2O)c1`, the half-maximal inhibitory concentration (IC50) in assay [1] and in assay [2] was more than 150 µg/mL each time.
In the case of `COc1cc([C@@H](O)[C@@H](CO)c2ccc(O)c(OC)c2)ccc1O`, the 50% inhibitory concentration (IC50) in assay [1] and in assay [2] was more than 150 µg/mL each time.
Turning to `COc1cc(C(=O)[C@@H](CO)Oc2ccccc2OC)ccc1O`, the results for the half-inhibitory concentration (IC50) in assay [1] and in assay [2] were 43 µg/mL (≈ 135 µM) and 107 µg/mL (≈ 336 µM), respectively.
`COc1cc([C@@H]2OC[C@@H]3[C@H]2CO[C@H]3c2ccc(O)c(OC)c2)ccc1O` (single isomer, unassigned) [(+)-PINORESINOL]: the IC50 in assay [1] is 49 µg/mL (≈ 137 µM); in assay [2], more than 150 µg/mL.
